The values below come from PMC11583631 (RSC Advances, 2024).

Assay [1] concerns bacterial tyrosinase enzyme. Put plainly: in vitro bacterial tyrosinase inhibition assay. The class given is biochemical. To be noted: L-tyrosine substrate; for Percentage inhibition: 37 °C, absorbance 475 nm; for IC50: by extrapolation of the graph.
Another assay concerns tyrosinase enzyme. Description: kinetic studies. In kind it is biochemical, bacterial. Particulars: Lineweaver–Burk and Dixon plots, tyrosine 0.1–1 mM. The procedure, abridged: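 Isolated bacterial tyrosinase; pre-incubation and measurement timing as in the main inhibition assay. Lineweaver–Burk: 1/V vs 1/[S]. Ki (EI) and Ki′ (ESI) from secondary plots of slope and intercept vs inhibitor concentration. Dixon plot (1/V vs inhibitor concentration) confirmed inhibition type.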

Assay [2] concerns the target bacterial tyrosinase enzyme. To be noted: standard inhibitors; ref [50]; cited from earlier work.

Molecules are shown by their SMILES. Read-outs that look alike come from different tables or passages of the source.

`CCCCc1ccc(NC(=O)CSc2nnc(-c3cc4c(ccc5ccccc54)o3)n2-c2ccccc2)cc1` [20a, N-(4-butylphenyl)-2-((5-(naphtho[2,1-b]furan-2-yl)-4-phenyl-4H-1,2,4-triazol-3-yl)thio)acetamide]: the Percentage inhibition in assay [1] was found to be 22.84 ± 0.05. On to `Cc1ccc(C)c(NC(=O)CSc2nnc(-c3cc4c(ccc5ccccc54)o3)n2-c2ccccc2)c1` [20b, N-(2,5-dimethylphenyl)-2-((5-(naphtho[2,1-b]furan-2-yl)-4-phenyl-4H-1,2,4-triazol-3-yl)thio)acetamide], for which the Percentage inhibition in assay [1] is recorded as 31.40 ± 0.25. As to `CCNC(=O)CSc1nnc(-c2cc3c(ccc4ccccc43)o2)n1-c1ccccc1` [20c, N-ethyl-2-((5-(naphtho[2,1-b]furan-2-yl)-4-phenyl-4H-1,2,4-triazol-3-yl)thio)acetamide], the Percentage inhibition in assay [1] came to 22.62 ± 0.30.

For `COc1ccc(OC)c(NC(=O)CSc2nnc(-c3cc4c(ccc5ccccc54)o3)n2-c2ccccc2)c1` [20d, N-(2,5-dimethoxyphenyl)-2-((5-(naphtho[2,1-b]furan-2-yl)-4-phenyl-4H-1,2,4-triazol-3-yl)thio)acetamide], the Percentage inhibition in assay [1] was found to be 22.77 ± 0.17. Take `O=C(CSc1nnc(-c2cc3c(ccc4ccccc43)o2)n1-c1ccccc1)Nc1ccccc1Cl` [20f, N-(2-chlorophenyl)-2-((5-(naphtho[2,1-b]furan-2-yl)-4-phenyl-4H-1,2,4-triazol-3-yl)thio)acetamide]: in assay [1], the Percentage inhibition was 32.34 ± 0.07 and the IC50 is 0.51 ± 0.12 µM. Besides, the type of inhibition result in the assay with tyrosinase enzyme is given as “non-competitively”. `COc1ccccc1NC(=O)CSc1nnc(-c2cc3c(ccc4ccccc43)o2)n1-c1ccccc1` [20g, N-(2-methoxyphenyl)-2-((5-(naphtho[2,1-b]furan-2-yl)-4-phenyl-4H-1,2,4-triazol-3-yl)thio)acetamide]: in assay [1], the Percentage inhibition is 5.40 ± 0.05 and the 50% inhibitory concentration (IC50) was 12.9 ± 0.15 µM. For the compound `O=C(CSc1nnc(-c2cc3c(ccc4ccccc43)o2)n1-c1ccccc1)Nc1ccc(F)cc1` [20h, N-(4-fluorophenyl)-2-((5-(naphtho[2,1-b]furan-2-yl)-4-phenyl-4H-1,2,4-triazol-3-yl)thio)acetamide], in assay [1], the Percentage inhibition is on record as 13.92 ± 0.11 and the IC50 is 9.36 ± 0.06 µM. For `O=C(CSc1nnc(-c2cc3c(ccc4ccccc43)o2)n1-c1ccccc1)N1CCOCC1` [20i, 1-Morpholino-2-((5-(naphtho[2,1-b]furan-2-yl)-4-phenyl-4H-1,2,4-triazol-3-yl)thio)ethanone], in assay [1], the Percentage inhibition was 30.55 ± 0.1 and the IC50 was 1.99 ± 0.07 µM. The corresponding values for `CCN(CC)C(=O)CSc1nnc(-c2cc3c(ccc4ccccc43)o2)n1-c1ccccc1` [20j, N,N-diethyl-2-((5-(naphtho[2,1-b]furan-2-yl)-4-phenyl-4H-1,2,4-triazol-3-yl)thio)acetamide] are 2.61 ± 0.50 and 23.03 ± 0.18 µM. `O=C1O[C@H]([C@@H](O)CO)C(O)=C1O` [Ascorbic acid, reference compound] registered a Percentage inhibition in assay [1] of 58.66 ± 1.00. Besides, the IC50 in assay [2] was 11.5 ± 1 µM. As for `O=c1cc(CO)occ1O` [Kojic acid, reference compound], the Percentage inhibition in assay [1] was found to be 6.80 ± 0.58. Besides, the half-maximal inhibitory concentration (IC50) in assay [2] was 30.3 ± 0.75 µM.
